Laboratory results from ChEMBL document CHEMBL5038571, “Design and Synthesis of EZH2-Based PROTACs to Degrade the PRC2 Complex for Targeting the Noncatalytic Activity of EZH2” (J Med Chem, 2021).
Calls of active or inactive are those of the source. The rule behind the calls is not given here.

Tests used:
[1] = target: T1, Protein cereblon/Histone-lysine N-methyltransferase EZH2 (Homo sapiens) (UniProt Q15910+Q96SW2); test: PROTAC activity at CRBN E3 ligase/EZH2 in PRC2 complex in human WSUDLCL2 cells assessed as reduction in H3K27me3 level incubated for 48 hrs by Western blot analysis; format: cell-based; conditions: dose 1-10 µM
How it was run: (§1)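 WSU-DLCL-2 cells treated 48 h (1 μM for the single-concentration screen), lysed; SDS-PAGE, nitrocellulose transfer, 5% milk block, primary antibody 4 °C overnight, chemiluminescence. Bands quantified by densitometry, normalized to GAPDH, expressed relative to DMSO-treated cells; mean ± SD of three independent experiments, t-test.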

MDA-MB-468 [2] = test: Downregulation of […] mRNA expression in human MDA-MB-468 cells at 10 uM incubated for 48 hrs by qRT-PCR analysis; format: functional, cell-based
How it was run: (§2)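 Cells treated 48 h. Total RNA extracted with Trizol, reverse-transcribed, and SYBR RT-qPCR run: 95 °C 30 s, then 40 cycles of 95 °C 6 s and 60 °C 20 s. mRNA normalized to the DMSO-treated group. Mean SD of three independent experiments, t-test versus DMSO.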

MDA-MB-468 [3] = test: Downregulation of CEP76 mRNA expression in human MDA-MB-468 cells at 10 uM incubated for 48 hrs by qRT-PCR analysis; format: functional, cell-based; how it was run: as §2
[4] = target: Histone-binding protein RBBP4 (Homo sapiens) (UniProt Q09028); test: Binding affinity to RbAp48 in human WSUDLCL2 cells assessed as thermal stability by measuring shift in temperature at 60 uM pretreated with proteasome inhibitor MG132 for 1 hr followed by compound addition incubated for 2 hrs by cellular thermal shift based Western blot analysis; format: cell-based
How it was run: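 Cellular thermal shift: cells suspended at 1.5 × 10⁶/mL and pretreated with MG-132 (5 μM, 1 h), then given 60 μM compound for 2 h with a DMSO control. Cells were lysed in RIPA with cocktail for 1 h. Supernatant aliquots were heated 6 min at 45, 48, 51, 54, 57 and 60 °C and centrifuged 15 min. Soluble protein was immunoblotted; bands quantified by densitometry; three independent experiments.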

NCI-H1299 [5] = test: Downregulation of CEP76 mRNA expression in human NCI-H1299 cells at 10 uM incubated for 48 hrs by qRT-PCR analysis; format: functional, cell-based; how it was run: as §2
[6] = target: T1, Protein cereblon/Histone-lysine N-methyltransferase EZH2 (Homo sapiens); test: PROTAC activity at CRBN E3 ligase/EZH2 in PRC2 complex in human WSUDLCL2 cells assessed as reduction in H3K27me3 protein level at 1 uM measured after 48 to 72 hrs by Western blot analysis; format: cell-based; conditions: time 48-72 hrs
[7] = target: T1, Protein cereblon/Histone-lysine N-methyltransferase EZH2 (Homo sapiens); test: PROTAC activity at CRBN E3 ligase/EZH2 in PRC2 complex in human WSUDLCL2 cells assessed as downregulation of EZH2 expression at 1 uM pretreated with EED226 for 4 hrs followed by compound addition and measured after 48 hrs by Western blot analysis; format: cell-based
How it was run: (§3)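 WSU-DLCL-2 cells pretreated 4 h with the named inhibitor, then compound added and incubated a further 48 h. EZH2, SUZ12, EED and RbAp48 measured by western blot (nitrocellulose transfer, skim-milk block, primary antibody overnight at 4 °C, chemiluminescent detection).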

A549 [8] = test: Downregulation of ARL6IP mRNA expression in human A549 cells at 10 uM incubated for 48 hrs by qRT-PCR analysis; format: functional, cell-based; how it was run: as §2
[9] = target: T1, Protein cereblon/Histone-lysine N-methyltransferase EZH2 (Homo sapiens); test: PROTAC activity at CRBN E3 ligase/EZH2 in PRC2 complex in human WSUDLCL2 cells assessed as induction of EZH2 degradation by measuring reduction in EZH2 protein level at 1 uM measured after 48 to 72 hrs by Western blot analysis; format: cell-based; conditions: time 48-72 hrs
[10] = target: T1, Protein cereblon/Histone-lysine N-methyltransferase EZH2 (Homo sapiens); test: PROTAC activity at CRBN E3 ligase/EZH2 in PRC2 complex in human A2780 cells assessed as induction of RbAp48 degradation by measuring reduction in RbAp48 protein level at 1 uM incubated for 48 hrs by Western blot analysis; format: cell-based
How it was run: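 Cancer cell lines exposed to 1 μM compound for 48 h. Lysates immunoblotted (SDS-PAGE, nitrocellulose, 5% milk block, primary antibody overnight at 4 °C) for EZH2, SUZ12, EED, RbAp48 and H3K27me3. Bands quantified by densitometry and normalized to GAPDH.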

[11] = target: T1, Protein cereblon/Histone-lysine N-methyltransferase EZH2 (Homo sapiens); test: PROTAC activity at CRBN E3 ligase/EZH2 in PRC2 complex in human WSUDLCL2 cells assessed as induction of RbAp48 degradation at 10 uM incubated for 48 hrs by Western blot analysis; format: cell-based
NCI-H1299 [12] = test: Downregulation of CHEK1 mRNA expression in human NCI-H1299 cells at 10 uM incubated for 48 hrs by qRT-PCR analysis; format: functional, cell-based; how it was run: as §2
[13] = target: T1, Protein cereblon/Histone-lysine N-methyltransferase EZH2 (Homo sapiens); test: PROTAC activity at CRBN E3 ligase/EZH2 in PRC2 complex in human WSUDLCL2 cells assessed as downregulation of EED expression at 1 uM pretreated with MLN4924 for 4 hrs followed by compound addition and measured after 48 hrs by Western blot analysis; format: cell-based; how it was run: as §3
[14] = target: T1, Protein cereblon/Histone-lysine N-methyltransferase EZH2 (Homo sapiens); test: PROTAC activity at CRBN E3 ligase/EZH2 in PRC2 complex in human WSUDLCL2 cells assessed as induction of RbAp48 degradation at 1 uM incubated for 48 hrs by Western blot analysis relative to control; format: cell-based; how it was run: as §1
[15] = target: T1, Protein cereblon/Histone-lysine N-methyltransferase EZH2 (Homo sapiens); test: PROTAC activity at CRBN E3 ligase/EZH2 in PRC2 complex in human WSUDLCL2 cells assessed as induction of RbAp48 degradation at 1 uM measured up to 2 hrs by Western blot analysis; format: cell-based; conditions: time hrs <=2
MDA-MB-468 [16] = test: Downregulation of TACC3 mRNA expression in human MDA-MB-468 cells at 10 uM incubated for 48 hrs by qRT-PCR analysis; format: functional, cell-based; how it was run: as §2
[17] = target: T1, Protein cereblon/Histone-lysine N-methyltransferase EZH2 (Homo sapiens); test: PROTAC activity at CRBN E3 ligase/EZH2 in PRC2 complex in human SU-DHL-6 cells assessed as reduction in H3K27me3 level at 1 uM incubated for 48 hrs by Western blot analysis; format: cell-based
How it was run: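 Cells cultured in DMEM or RPMI 1640 with 10% FBS and 1% penicillin-streptomycin, 37 °C, 5% CO2; exposed to 1 μM compound for 48 h. Lysates run on SDS-PAGE and transferred to nitrocellulose. Blocked 2 h in 5% skim milk, primary antibody overnight at 4 °C, then secondary antibody. Chemiluminescent detection of PRC2 subunits and H3K27me3.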

A549 [18] = test: Antiproliferative activity against human A549 cells harboring SWI/SNF mutant assessed as inhibition of cell growth at 10 uM treated for 9 days by optical microscopic analysis; format: functional, cell-based; conditions: time 9.0 day
How it was run: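 Cells seeded at 5 × 10³ per well, grown 24 h, then exposed to compound at 10 μM for 9 days with medium refreshed. Cells were photographed and counted on days 1, 3, 5, 7 and 9. For lines 1-2, EZH2-targeting or control shRNA was induced in the cells. Mean SD of three independent experiments; t-test against control.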

[19] = target: T1, Protein cereblon/Histone-lysine N-methyltransferase EZH2 (Homo sapiens); test: PROTAC activity at CRBN E3 ligase/EZH2 in PRC2 complex in human WSUDLCL2 cells assessed as downregulation of EED expression at 1 uM pretreated with GSK126 for 4 hrs followed by compound addition and measured after 48 hrs by Western blot analysis; format: cell-based; how it was run: as §3

T1 sequence (Q15910 whole entry, looked up): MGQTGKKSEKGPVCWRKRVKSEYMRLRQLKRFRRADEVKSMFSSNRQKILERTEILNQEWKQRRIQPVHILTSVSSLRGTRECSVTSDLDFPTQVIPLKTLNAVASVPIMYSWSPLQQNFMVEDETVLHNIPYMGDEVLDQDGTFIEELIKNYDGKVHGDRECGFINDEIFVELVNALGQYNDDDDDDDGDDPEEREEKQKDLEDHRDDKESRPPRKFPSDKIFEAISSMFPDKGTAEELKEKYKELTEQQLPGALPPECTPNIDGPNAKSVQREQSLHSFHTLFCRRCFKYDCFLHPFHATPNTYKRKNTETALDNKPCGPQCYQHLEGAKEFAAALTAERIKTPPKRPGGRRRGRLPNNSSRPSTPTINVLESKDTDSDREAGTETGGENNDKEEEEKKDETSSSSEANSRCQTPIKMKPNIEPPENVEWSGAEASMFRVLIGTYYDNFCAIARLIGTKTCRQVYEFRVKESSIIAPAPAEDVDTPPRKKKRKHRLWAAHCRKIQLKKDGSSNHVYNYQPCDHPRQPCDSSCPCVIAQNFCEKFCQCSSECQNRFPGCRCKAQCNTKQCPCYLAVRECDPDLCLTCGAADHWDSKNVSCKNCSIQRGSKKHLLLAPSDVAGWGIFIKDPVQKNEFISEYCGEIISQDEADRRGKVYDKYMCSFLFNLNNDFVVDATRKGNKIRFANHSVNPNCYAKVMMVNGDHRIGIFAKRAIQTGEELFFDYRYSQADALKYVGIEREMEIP
T1 sequence (Q96SW2 whole entry, looked up): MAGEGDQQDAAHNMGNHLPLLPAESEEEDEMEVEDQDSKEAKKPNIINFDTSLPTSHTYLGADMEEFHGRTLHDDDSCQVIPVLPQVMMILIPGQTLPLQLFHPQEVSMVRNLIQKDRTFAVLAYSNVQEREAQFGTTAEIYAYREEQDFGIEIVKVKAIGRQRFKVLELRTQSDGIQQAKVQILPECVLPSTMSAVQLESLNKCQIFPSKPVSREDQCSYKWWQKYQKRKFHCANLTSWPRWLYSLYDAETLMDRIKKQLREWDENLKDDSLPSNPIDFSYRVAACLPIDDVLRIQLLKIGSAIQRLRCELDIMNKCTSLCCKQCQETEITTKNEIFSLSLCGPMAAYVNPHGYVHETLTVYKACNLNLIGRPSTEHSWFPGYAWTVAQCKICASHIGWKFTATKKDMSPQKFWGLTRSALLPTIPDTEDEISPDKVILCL
Chain of Histone-binding protein RBBP4 (Homo sapiens) (Q09028 whole entry): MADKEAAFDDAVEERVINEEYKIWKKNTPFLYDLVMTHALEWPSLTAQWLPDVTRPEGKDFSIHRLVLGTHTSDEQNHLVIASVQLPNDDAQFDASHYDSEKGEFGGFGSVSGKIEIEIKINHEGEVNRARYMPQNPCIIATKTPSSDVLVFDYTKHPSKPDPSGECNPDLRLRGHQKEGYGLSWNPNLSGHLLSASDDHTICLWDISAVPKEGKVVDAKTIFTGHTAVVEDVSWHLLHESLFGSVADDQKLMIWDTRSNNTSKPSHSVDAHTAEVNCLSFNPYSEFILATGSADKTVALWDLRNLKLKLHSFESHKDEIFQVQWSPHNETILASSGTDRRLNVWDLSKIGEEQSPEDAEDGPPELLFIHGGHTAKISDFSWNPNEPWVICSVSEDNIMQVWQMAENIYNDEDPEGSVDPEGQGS

Activity [1]: Dose-Dependent Effect | Activity [4]: inactive | Activity [6]: Active | Activity [7]: Active | Activity [9]: Active | Activity [10]: Active | Activity [11]: inactive | Activity [13]: inactive | Activity [14]: 74% | Activity [15]: inactive | Activity [17]: Active | Activity [19]: inactive
SMILES: CCN(c1cc(-c2ccc(CN3CCN(CCCCCCCOc4cccc5c4C(=O)N(C4CCC(=O)NC4=O)C5=O)CC3)cc2)cc(C(=O)NCc2c(C)cc(C)[nH]c2=O)c1C)C1CCOCC1 (centres undefined)
Activity (MDA-MB-468 [2]): Active | Activity (MDA-MB-468 [3]): Active | Activity (NCI-H1299 [5]): Active | Activity (A549 [8]): Active | Activity (NCI-H1299 [12]): Active | Activity (MDA-MB-468 [16]): Active | Activity (A549 [18]): Active
